Laboratory results published in ChEMBL document CHEMBL2010641, “A novel 3,4-dihydropyrimidin-2(1H)-one: HIV-1 replication inhibitors with improved metabolic stability” (Bioorg Med Chem Lett, 2012).
Activity calls are given as the source filed them. The calls are words filed in the database; no cut-off is given here.

Assays:
[1] = test system: Human immunodeficiency virus 1; assay: Antiviral activity against HIV1 LAI infected in CEMx174 cells coexpressing GFP after 5 days by fluorimetry; format: functional, organism-based; details: for EC50: Human immunodeficiency virus 1, LAI, CEMx174, 120 h
In short: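 Cells (4000/well) pre-incubated with compound diluted in DMSO for 1 h at 37 °C, 5% CO2, then infected with HIV-1 LAI at MOI 3 and cultured 5 days at 37 °C, 5% CO2. EC50 is the concentration inhibiting viral replication by 50%. Values are geometric means of two determinations (n = 2), each within 25% of the mean.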

[2] = Cytotoxicity against human CEmx174 cells; format: cell-based
In short: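 CC50 is the concentration that reduces viability of uninfected cells by 50%. Reported as the geometric mean of two determinations (n = 2), each within 25% of the mean.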

[3] = Half life in human liver microsomes at 2 uM; format: ADME, Microsome
In short: (§1)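 Compound at 2 µM final was incubated with rat or human liver microsomes (0.5 mg/mL protein) in potassium phosphate buffer with 0.2% DMSO final. Reaction was started with NADPH and stopped at 0, 5, 10, 30, 60 and 120 min. Loss of parent was measured by LC/MS (ESI quadrupole, water/acetonitrile with 0.1% formic acid gradient). Values are geometric means of n = 2.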

[4] = Half life in rat liver microsomes at 2 uM; format: ADME, Microsome; in short: as §1

Structure (SMILES) | EC50 [1] [µM] | half-life at 2 µM [3] [min] | half-life at 2 µM [4] [min] | CC50 [2] [µM] | Activity [1]
CCC1=C(C(=O)CC2CCC(C)CC2)[C@H](c2ccc(O)c(Cl)c2)NC(=O)N1 (stereo not given in full) | 0.48 |  |  | > 10 | 
CCC1=C(C(=O)O)[C@H](c2cccc(O)c2)NC(=O)N1 |  |  |  |  | inactive
CCC1=C(C(=O)OCC2CCCCC2)[C@H](c2cccc(O)c2)NC(=O)N1 |  | 11 | 1.5 | > 10 | 
CCC1=C(C(=O)CC2CCCC2)[C@H](c2ccc(O)c(Cl)c2)NC(=O)N1 | 3.28 |  |  | > 10 | 
Cc1ccnc2c1NC(=O)c1cccnc1N2C1CC1 [NEVIRAPINE] |  |  |  | > 10 | 
CCC1=C(C(=O)CC2CCC(CC)CC2)[C@H](c2ccc(O)c(Cl)c2)NC(=O)N1 (stereo not given in full) | 0.087 | 24 | 16 | > 10 | 
O=C1NC2=C(C(=O)OC2)C(c2cccc(O)c2)N1 (stereo not given) | > 10 |  |  | > 10 | 
CCC1=C(c2nc(C3CCCCC3)c[nH]2)[C@H](c2ccc(O)c(F)c2)NC(=O)N1 | > 10 |  |  | > 10 | 
CCC1=C(C(=O)O)[C@H](c2ccc(O)c(Cl)c2)NC(=O)N1 |  |  |  |  | inactive
CCC1=C(C(=O)CC2CCC(OC)CC2)[C@H](c2ccc(O)c(Cl)c2)NC(=O)N1 (stereo not given in full) | > 10 |  |  | > 10 | 

More lines, main results first:

EC50 [1] [µM] | half-life at 2 µM [3] [min] | half-life at 2 µM [4] [min] | Structure (SMILES) | CC50 [2] [µM] | Activity [1]
0.983 | 18 | 7 | CCC1=C(C(=O)CC2CCCCC2)[C@H](c2ccc(O)c(Cl)c2)NC(=O)N1 | > 10 | 
0.329 |  |  | CCC1=C(C(=O)CCC2CCCCCC2)[C@H](c2ccc(O)c(Cl)c2)NC(=O)N1 | > 10 | 
0.42 |  |  | CCC1=C(C(=O)CCC2CCCC2)[C@H](c2ccc(O)c(Cl)c2)NC(=O)N1 | > 10 | 
> 10 |  |  | CCC1=C(C(=O)CCc2ccccc2)[C@H](c2ccc(O)c(Cl)c2)NC(=O)N1 | > 10 | 
0.116 | 132 | 54 | CCC1=C(c2nc(C3CCCCC3)co2)[C@H](c2ccc(O)c(Cl)c2)NC(=O)N1 | > 10 | 
1.4 |  |  | CCC1=C(C(=O)CC2CCC(C(C)C)CC2)[C@H](c2ccc(O)c(Cl)c2)NC(=O)N1 (stereo not given in full) | > 10 | 
> 10 |  |  | O=C1NC2=C(C(=O)OCC2)C(c2cccc(O)c2)N1 (stereo not given) | > 10 | 
0.078 | 682 | 30 | CCC1=C(c2nc(C3CCCCC3)cs2)[C@H](c2ccc(O)c(Cl)c2)NC(=O)N1 | > 10 | 
0.019 | 36 | 7 | CCC1=C(C(=O)OCC2CCCCC2)[C@H](c2ccc(O)c(Cl)c2)NC(=O)N1 | > 10 | 
0.403 | 22 | 5 | CCC1=C(C(=O)CCC2CCCCC2)[C@H](c2ccc(O)c(Cl)c2)NC(=O)N1 | > 10 | 
